The entries come from a sample that favours hits as a whole.
PDI inh: inhibitors of human protein disulfide isomerase; P07237; 350,000 tested, 0.052% active; inhibition, % at 10 µM; AID 588391; PDI insulin aggregation turbidity, A650, 90 min;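 active means mean inhibition across replicates of 30% or more, whatever share of single replicates reach that level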
FGF22 binding-1: binders of recombinant human FGF22 by thermal shift. Q9HCT0. SYPRO orange fluorescence; percent of sucrose octasulfate shift, DMSO zero. activity (Tm shift, normalised), % at 9.99 µM. 340,000 tested, 1.5% active. AID 651658;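 active means mean Tm shift, scaled 0 neutral to 100 positive control, at about 1.3% or above, every replicate too, limit read from the data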
Target sequence (Q9HCT0 whole entry, looked up): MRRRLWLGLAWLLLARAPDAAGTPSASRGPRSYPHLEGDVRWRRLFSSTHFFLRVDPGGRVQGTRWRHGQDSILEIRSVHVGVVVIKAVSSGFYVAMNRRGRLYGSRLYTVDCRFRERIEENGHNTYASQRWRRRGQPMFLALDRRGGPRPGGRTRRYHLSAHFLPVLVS
ERAP1 inh: blocks human ERAP1 aminopeptidase activity; inhibition, % at 10.7 µM; 340,000 tested, 0.15% active; Q9NZ08; recombinant ERAP1, Leu-AMC fluorescence, 60 min;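 active means mean replicate inhibition of at least 30%, or all replicates individually reaching that 30% level; inactive means mean below 30% and not every replicate reaching it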
ERp5 block: ERp5 (human) disulfide isomerase inhibition | Q15084 | ERp5 insulin aggregation, absorbance 650 nm, 90 min | inhibition, % at 9.99 µM | 350,000 tested, 0.05% active;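 active means mean replicate inhibition above about 25%, with every replicate also reaching it, limit read from the data, passing the limit was not always enough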
Target sequence (Q15084 whole entry, looked up): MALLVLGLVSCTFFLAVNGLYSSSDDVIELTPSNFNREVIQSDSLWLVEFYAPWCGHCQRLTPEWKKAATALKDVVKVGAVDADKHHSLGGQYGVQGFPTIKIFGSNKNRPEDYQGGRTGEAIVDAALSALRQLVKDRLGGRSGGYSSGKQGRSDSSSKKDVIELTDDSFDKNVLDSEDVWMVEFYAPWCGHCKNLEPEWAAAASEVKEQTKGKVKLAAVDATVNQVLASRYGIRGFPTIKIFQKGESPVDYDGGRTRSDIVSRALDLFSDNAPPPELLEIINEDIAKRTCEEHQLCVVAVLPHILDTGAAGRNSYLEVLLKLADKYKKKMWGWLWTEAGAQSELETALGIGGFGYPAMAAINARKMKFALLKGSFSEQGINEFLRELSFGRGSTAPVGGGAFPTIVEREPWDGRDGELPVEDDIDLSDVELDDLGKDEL
S100A4 inh HTS: inhibitors of human S100A4 binding to myosin IIA peptide | S100A4/TAMRA-MyoIIA peptide fluorescence polarization | inhibition, % at 10.7 µM | 360,000 tested, 0.14% active;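 active means mean inhibition of at least 70% across replicates, with every replicate also reaching that level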
Target sequence (P26447 whole entry, looked up): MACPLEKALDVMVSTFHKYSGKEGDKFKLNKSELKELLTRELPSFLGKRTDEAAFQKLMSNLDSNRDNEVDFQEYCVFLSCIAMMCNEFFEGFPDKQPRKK
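Test system – S100A4 monomer (human) · Compound – single-point compound testing · Schedule – 5 min incubation before reading · Probe or stimulus – TAMRA-labelled myosin IIA heavy-chain peptide probe, 5 nM · Benchmarks – neutral control DMSO, positive control TFP · Medium – Calcium-containing HEPES buffer, pH 7.2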
FGF22 binding-2: FGF22 (human) binding in thermal shift. shares compounds with FGF22 binding-1. recombinant FGF22 thermal shift, SYPRO orange fluorescence. thermal shift activity, °C (ΔTm) at 38 µM. 1,000 tested, 2% active;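 active means fitted rise in melting shift crosses a set limit at or below the top valid dose tested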
SYPRO no-protein: counter-screen for FGF22 binders: compound-only thermal shift, no protein. AC50, µM (series often up to 38 µM). compound-only SYPRO orange thermal shift counter-screen. AID 743019. shares compounds with FGF22 binding-1. 1,000 tested, 2% active;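 active means rising signal whose fitted curve reaches the 0.54 level within the top valid dose, showing a melting point, actives reach about 13 µM in these data; inactive means the rest, including activity in the opposite direction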; further: value is where the raw curve crosses a fixed level and not half-maximal
Each line names hits and unclear results; the compound was inactive in the other large screens (follow-up assays come after a bar, where shown).

COc1ccc(C2C(CC(=O)O)=C(Nc3ccccc3)C(=O)N2c2ccccc2)cc1 (configuration not stated)	none
NC(=O)c1csc(-c2ccc(CO)o2)n1	none (no result: PDI inh)
O=C(C[C@@H]1CC[C@H]2[C@@H](COC[C@@H](O)CN2S(=O)(=O)c2cccc(F)c2)O1)Nc1ccccc1	FGF22 binding-1 2.3 (no result: PDI inh, ERAP1 inh, ERp5 block, S100A4 inh HTS) | FGF22 binding-2 inactive | SYPRO no-protein inactive
COc1ccc(NC(=O)/C=C/C(=O)O)c([N+](=O)[O-])c1	FGF22 binding-1 2.2 | FGF22 binding-2 inactive | SYPRO no-protein inactive
Cc1ccc(NC(=O)c2ccc(-n3cccn3)nc2)cc1	none
O=C(Nc1ccc2c(c1)OCO2)c1ccc(NC2CC2)c([N+](=O)[O-])c1	FGF22 binding-1 1.6 | FGF22 binding-2 inactive | SYPRO no-protein inactive
CCN1C(=O)C(CC(=O)Nc2ccc(OC)cc2)N(Cc2ccc3c(c2)OCO3)C1=S (configuration not stated)	FGF22 binding-1 2.0 | FGF22 binding-2 inactive | SYPRO no-protein inactive
NS(=O)(=O)c1ccc(NC(=O)CN2CCCCC2)cc1	none (no result: FGF22 binding-1, ERAP1 inh, ERp5 block, S100A4 inh HTS)
O=C(Cn1cc(COc2ccc(Br)cc2)nn1)c1ccc(O)cc1	FGF22 binding-1 1.5 | FGF22 binding-2 inactive | SYPRO no-protein inactive
COc1cc2c(cc1OC)C[N+](C)(C)CC2	ERAP1 inh 65 (no result: PDI inh)
COc1ccc(CNC(=O)N2CCc3ccccc3C2)cc1Cl	none
COc1ccc(-c2ccc([C@@H]3[C@@H](C#N)N(C(=O)c4cccc(F)c4)[C@H]3CO)cc2)cc1	none (no result: PDI inh)
CNC[C@H]1Oc2ccc(NC(=O)Nc3ccc(OC)cc3)cc2C(=O)N([C@H](C)CO)C[C@@H]1C	FGF22 binding-1 1.4 (no result: PDI inh) | FGF22 binding-2 inactive | SYPRO no-protein inactive
CC1(C(=O)Nc2ccc3c(c2)OCCO3)CCN1C(=O)C1(c2ccccc2)CC1 (configuration not stated)	none
COc1ccc(-n2nnnc2/C=C\Nc2ccc(C)cc2)cc1	FGF22 binding-1 24.7 | FGF22 binding-2 inactive | SYPRO no-protein inactive
CCCNC(=O)c1ccccc1NC(=O)c1ccc(CSc2ccccc2)cc1	none (no result: FGF22 binding-1, ERAP1 inh, ERp5 block, S100A4 inh HTS)
Cn1nnc2cc(C(=O)Nc3ccccc3)ccc21	none
O=C(CN1CCN(c2ccccc2O)CC1)Nc1ccc2c(c1)OCCCO2	none
O=C(Nc1cccc(F)c1)N1CC(=O)N2[C@@H](CO)[C@@H](c3ccc(Br)cc3)[C@@H]2C1	FGF22 binding-1 1.3 (no result: PDI inh) | FGF22 binding-2 inactive | SYPRO no-protein inactive
CO[C@@H](CN(C)S(=O)(=O)c1ccc(F)cc1)[C@H](C)CN(Cc1ccccc1Cl)[C@@H](C)CO	none (no result: PDI inh)
COc1ccc(S(=O)(=O)N[C@@H]2C=C[C@H](CC(=O)NCCc3ccccc3)O[C@@H]2CO)cc1	FGF22 binding-1 1.4 (no result: PDI inh) | FGF22 binding-2 inactive | SYPRO no-protein inactive
COc1cccc(S(=O)(=O)N2C[C@@H](O)COC[C@@H]3O[C@@H](CC(=O)Nc4ccccc4)CC[C@H]32)c1	FGF22 binding-1 1.3 (no result: PDI inh) | FGF22 binding-2 inactive | SYPRO no-protein inactive
CCCC(=O)c1ccc(OCc2cn(CC(=O)c3ccc(O)cc3)nn2)cc1	FGF22 binding-1 1.5 | FGF22 binding-2 inactive | SYPRO no-protein inactive
O=C(NCCC1=CCCCC1)C(=O)NCC1OCCCN1S(=O)(=O)c1ccc(F)cc1 (configuration not stated)	FGF22 binding-1 44
Cc1ccc(S(=O)(=O)N2C[C@]3(O)C[C@@H]4C(=O)N(c5ccccc5)C(=O)[C@@H]4C[C@]3(OC(=O)NCC3CCCCC3)C2)cc1	FGF22 binding-1 3.2 | FGF22 binding-2 inactive | SYPRO no-protein inactive
C/C=C/c1ccc2c(c1)O[C@H](CN(C)C(=O)CN(C)C)[C@H](C)CN([C@H](C)CO)S2(=O)=O	none (no result: PDI inh)
COc1cc(NC(=O)Nc2nnc([C@H]3C[C@H](O)[C@@H](CO)O3)s2)cc(OC)c1	none
Cc1ccc(S(=O)(=O)N[C@H]2C=C[C@@H](CC(=O)NCc3ccc(Cl)c(Cl)c3)O[C@H]2CO)cc1	FGF22 binding-1 1.3 (no result: PDI inh) | FGF22 binding-2 inactive | SYPRO no-protein inactive
COc1ccccc1CN1[C@@H](CO)[C@@H]2c3ccccc3N(C(=O)c3cccnc3)C[C@@H]21	none (no result: PDI inh)
C/C(=N\NC(=O)c1nnn(-c2nonc2N)c1CSc1ccc(C)cc1)c1cccnc1	FGF22 binding-1 1.7 | FGF22 binding-2 inactive | SYPRO no-protein inactive
C/C(=N\NC(=O)COc1ccc(C)cc1C(C)C)c1cc2ccccc2o1	FGF22 binding-1 20 | FGF22 binding-2 inactive | SYPRO no-protein inactive
CCOC(=O)C1CCN(c2nc(C)cc(C)c2C#N)CC1	none
Cc1ccc(C(=O)Nc2nnc(CC(=O)N/N=C/c3ccc(O)c(O)c3)s2)cc1	none
CC(C)C#Cc1cnc2c(c1)C(=O)N([C@@H](C)CO)C[C@@H](C)[C@@H](CN(C)C(=O)c1cnccn1)O2	FGF22 binding-1 1.6 (no result: PDI inh) | FGF22 binding-2 inactive | SYPRO no-protein inactive
O=C(C[C@@H]1CC[C@H](NC(=O)c2ccc3c(c2)OCO3)[C@H](CO)O1)NCc1ccc(Oc2ccccc2)cc1	FGF22 binding-1 16.1 (no result: PDI inh) | FGF22 binding-2 inactive | SYPRO no-protein inactive
O=C(Nc1ccccc1F)N[C@@H]1CC[C@@H](CCNC(=O)C2CCCCC2)O[C@H]1CO	none (no result: PDI inh)
O=C(NCc1ccc(Cl)cc1)C(=O)Nc1nccs1	none
C[C@H](NC(=O)C[C@@H]1CC[C@@H](NC(=O)Nc2ccc3c(c2)OCO3)[C@@H](CO)O1)c1ccccc1	FGF22 binding-1 6.9 (no result: PDI inh) | FGF22 binding-2 inactive | SYPRO no-protein inactive
Cc1ccc(S(=O)(=O)NCc2ccc3c(c2)OCO3)cc1	none (no result: PDI inh)
COc1ccc(S(=O)(=O)Nc2ccc3c(c2)C(=O)N([C@H](C)CO)C[C@@H](C)[C@@H](CN(C)S(=O)(=O)c2ccc(Cl)cc2)OCCCC[C@@H](C)O3)cc1	none (no result: PDI inh)
CCOC(=O)c1c(C)[nH]c(C)c1C(=O)COC(=O)/C=C/c1ccccc1[N+](=O)[O-]	FGF22 binding-1 2.0 (no result: ERp5 block) | FGF22 binding-2 inactive | SYPRO no-protein inactive
COc1cccc(NC(=O)C(c2ccccc2)N2CCN(c3ccccn3)CC2)c1 (configuration not stated)	none
CCn1nc(C)cc1C(=O)N1CCCC(Nc2ccc(F)c(F)c2)C1 (configuration not stated)	none
